# GPR7 antag – GPR7 receptor antagonists, primary screen, cell-based, fluorescence, single concentration; Neuropeptides B/W receptor type 1 (Homo sapiens), P48145; GPR7-expressing cells, fluorescence antagonist assay; inhibition, % at 4.4 µM; 1.1% of 290,000 active; in the data active = inhibition above about 16%, passing the limit was not always enough;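 note: cells stimulated with the agonist NPW; 0% = agonist with vehicle and 100% = vehicle without agonist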
# DAGLB inh – DAGLB lipase inhibitors, primary screen, biochemical, fluorescence, HTS; HEK293T DAGLB membrane lysate, EnzChek fluorogenic substrate; 0.059% of 340,000 active; Diacylglycerol lipase-beta (Homo sapiens), Q8NCG7; inhibition, % at 5.17 µM; in the data active = inhibition above about 34%;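 note: 0% = enzyme with vehicle and 100% = wells lacking enzyme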
# MPTP block – mitochondrial permeability transition pore inhibitors, primary screen, biochemical, isolated mouse mitochondria, absorbance | inhibition, % at 10 µM | Ca2+ swelling absorbance, 30 min | 1.4% of 360,000 active;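 active = inhibition of 50% or more, scaled per plate between neutral and stimulator controls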;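 note: 0% = DMSO wells given calcium and 100% = 1 mM EGTA wells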
# TAAR1 ag – human TAAR1 agonists, primary screen, Fluo-8 calcium fluorescence, CHO RD-HGA16 cells. Trace amine-associated receptor 1 (Homo sapiens), Q96RJ0. vehicle wells 0%, saturating PEA agonist 100%. activation, % at 3 µM. 0.99% of 360,000 active. AID 624467, 2012;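 active = activation above the mean activation of all test compounds in the run plus 3 SD, cut at about 38% in these data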
# Target sequence (Q96RJ0 whole entry, looked up): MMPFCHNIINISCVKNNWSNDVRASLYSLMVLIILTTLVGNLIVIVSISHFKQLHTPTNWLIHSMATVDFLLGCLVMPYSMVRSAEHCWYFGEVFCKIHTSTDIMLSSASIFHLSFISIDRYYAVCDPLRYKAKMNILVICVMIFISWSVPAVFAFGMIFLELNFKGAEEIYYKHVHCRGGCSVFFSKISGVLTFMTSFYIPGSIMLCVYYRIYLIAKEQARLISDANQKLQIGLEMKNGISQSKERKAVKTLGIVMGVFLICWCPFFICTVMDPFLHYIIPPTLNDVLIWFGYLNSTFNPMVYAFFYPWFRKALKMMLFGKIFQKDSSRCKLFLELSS
#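 Repeats: no replicates (n 1) | Material: CHO-derived RD-HGA16 cells with stable Gα16 and human TAAR1 | Technique: Kinetic Fluo-8 calcium fluorescence | Schedule: 17-24 h seeding, 75 min 37 °C dye, 30 min RT | Evaluation: % activation from peak over basal fluorescence ratio, DMSO-to-PEA scaled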
# TAAR1 antag – human TAAR1 antagonists, primary screen, Fluo-8 calcium fluorescence, CHO RD-HGA16 cells; 1.5% of 360,000 active; antagonist; inhibition, % at 3 µM; Trace amine-associated receptor 1 (Homo sapiens), Q96RJ0;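 active = inhibition above a per-plate cutoff, the mean inhibition of test compounds on that plate plus 3 SD, cut at about 49% in these data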;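 note: 0% = DMSO plus EC80 beta-PEA response and 100% = DMSO alone without agonist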
#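 Assay system: CHO-derived RD-HGA16 cells stably expressing human TAAR1 plus Gα16. Timing: 140 s kinetic read after compound, 140 s after agonist. Technique: kinetic Fluo-8 calcium fluorescence measurement. Measure: % inhibition of agonist calcium response.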
# TAAR1 ag confirm – human TAAR1 agonists, retest of hits, confirmation, Fluo-8 calcium fluorescence, CHO RD-HGA16 cells. shares compounds with TAAR1 ag. activation, % at 3 µM. AID 651783, 2012. 82% of 2,400 active. scaled: DMSO 0%, maximal phenethylamine 100%;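 active = activation above a cutoff set at the run's mean compound activation plus 3 SD, cut at about 39% in these data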
# Ga16 nonsel ag – nonselective calcium mobilization agonists, CHO-Ga16 cells, counter-screen for hTAAR1 agonist project, cell-based, fluorescence, CHO-Ga16 parental line | 50% of 2,400 active | activation, % at 3 µM | shares compounds with TAAR1 ag | Fluo-8 calcium fluorescence; normalized to maximal ATP response, DMSO zero;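 active = activation above the run cutoff, the mean activation over all tested wells plus 3 SD, cut at about 12% in these data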;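 note: 0% = DMSO wells and 100% = maximal ATP response on the peak over basal ratio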
# TAAR1 desens – TAAR1 desensitization by agonist hits, confirmation, counter-screen for TAAR1 agonist project, cell-based, fluorescence, tachyphylaxis; 46% of 2,400 active; CHO RD-HGA16 hTAAR1, Fluo-8 calcium, beta-PEA response inhibition; inhibition, % at 3 µM; shares compounds with TAAR1 ag; AID 651951, 2012;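 active = inhibition above the run cutoff, the mean inhibition of all test compounds plus 3 SD, cut at about 49% in these data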;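 note: beta-PEA stimulus applied at its EC80; loss of beta-PEA calcium signal after compound pretreatment read as receptor desensitization; 0% = DMSO with beta-PEA at EC80 and 100% = DMSO alone without agonist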
# Ga16 nonsel ant – inhibition of ATP-evoked calcium response in CHO-Ga16 cells, counter-screen for TAAR1 agonist project, cell-based, fluorescence; shares compounds with TAAR1 ag; CHO-Ga16 ATP-induced calcium, Fluo-8 fluorescence; inhibition, % at 3 µM; 39% of 2,400 active; AID 651952, 2012;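 active = inhibition above the plate's mean compound inhibition plus 3 SD, computed per plate, cut at about 22% in these data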;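 note: 0% = EC80 ATP with DMSO and 100% = DMSO wells without ATP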
# Active calls of the source: *; . = no result shown; ! = not active in a repeat. A selection: hits, their analogues and other compounds. The true share with any hit is near 4%.
SMILES,GPR7 antag,DAGLB inh,MPTP block,TAAR1 ag,TAAR1 antag,TAAR1 ag confirm,Ga16 nonsel ag,TAAR1 desens,Ga16 nonsel ant
CCN(CC)CCNC(=O)c1ccc(Cl)c(S(=O)(=O)Nc2ccc(Cl)cc2)c1,4,0,-1,70*!,39,4,1,9,4
Cc1ccc(NC(=S)NCCC2=CCCCC2)cc1,-2,-13,0,2,-26,.,.,.,.
Cn1c(=O)c(NC2CCCCC2)c2c3c(cccc31)C(=O)c1ccccc1-2,-3,-272,0,87*,66*,120*,124*,78*,83*
COc1ccc(NC(=O)C2(C)Cc3c(-c4cccc(C(N)=O)c4)ccnc3O2)cc1 (centres undefined),.,.,0,2,-10,.,.,.,.
COC(=O)NC1c2ccccc2Oc2ccc(C)cc21 (centres undefined),-7,-3,1,43*,38,83*,38*,76*,34*
CC(C)(C)S(=O)N1C[C@@H]2CC(=O)C(CCO)=C2[C@H]1CCO (some centres undefined),.,.,.,8,-1,.,.,.,.
Cc1cc(OCC(=O)NNC(=S)NC(=O)c2cccs2)ccc1Cl,-19,5,4,103*,65*,77*,76*,58*,54*
O=P(c1ccccc1)(c1ccccc1)c1cc(Br)cc(Br)c1OCCO,-6,1,0,-3,-28,.,.,.,.
Cc1ccc(SC/C(O)=C(\C#N)c2nc3ccccc3n2C)cc1,-5,-1,-3,52*,56*,31,51*,19,53*
Oc1ccc(Cl)cc1CNCc1ccc(F)cc1,.,-10,1,66*,29,65*,30*,22,11
COc1ccc(N2CC(C(=O)N[C@@H](C)C(=O)NCCc3ccccc3)CC2=O)cc1 (some centres undefined),-7,2,-2,62*,-33,48*,-1,5,0
c1ccc(CCN2CN(CCCN3CCOCC3)c3nc4ccccc4n3C2)cc1,-7,-1,0,.,.,.,0,.,11
COc1cccc(-c2cc3nc(C)c(C)c(N4CCN(C(=O)c5ccoc5)CC4)n3n2)c1,.,-3,-1,4,20,.,.,.,.
COc1ccccc1C(=O)N1CCC2CCN(C(=O)c3ccccc3)C2C1 (centres undefined),.,.,.,3,-13,.,.,.,.
COc1ccccc1NS(=O)(=O)c1ccc(C(=O)NCC(c2ccccc2OC)N(C)C)cc1 (centres undefined),-7,0,1,2,-2,.,.,.,.
C=CCn1c(NCCc2ccccc2)nc2c1c(=O)n(C)c(=O)n2C,-2,-1,46,12,12,.,.,.,.
CSc1ccccc1C(=O)NCc1ccc(F)cc1,-4,-4,-2,0,14,.,.,.,.
Cc1ccccc1NC(=O)CC1SC(=O)N(c2ccccc2)C1=O (centres undefined),9,20,0,50*,-7,17,2,14,11
O=[N+]([O-])c1cccc(S(=O)(=O)Nc2ccc(S(=O)(=O)N3CCCC3)cc2)c1,-4,3,0,1,-21,.,.,.,.
CC1CCCCN1C(=S)NCCc1ccccc1 (centres undefined),-4,1,-1,47*,-12,25,0,5,-3

# Compound activity: PubChem, several laboratories
